Test results taken from ChEMBL document CHEMBL1126285, “Novel benzothiophene-, benzofuran-, and naphthalenecarboxamidotetrazoles as potential antiallergy agents” (J Med Chem, 1992).

How the values were obtained:
Homo sapiens [1] = organism: Homo sapiens; assay: Evaluated for the inhibition of human basophil histamine release stimulated by anti-Immunoglobulin E (IgE) at a concentration of 33 uM; type: functional
Outline: (§1)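 Whole blood from well-characterized allergic donors; after red-cell sedimentation, leukocytes were washed and resuspended in buffer, preincubated with compound, then challenged with anti-IgE. Histamine was read by automated fluorometric assay, with inhibition taken against anti-IgE-challenged nondrug controls. IC50 runs used 3-fold steps over 1-100 μM.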

Homo sapiens [2] = organism: Homo sapiens; assay: Evaluated for the inhibition of human basophil histamine release stimulated by anti-Immunoglobulin E (IgE) at a concentration of 10 uM; type: functional; outline: as §1
Homo sapiens [3] = organism: Homo sapiens; assay: Evaluated for the inhibition of superoxide (O2 -) anion release from human neutrophils; type: functional
Outline: (§2)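 Neutrophil preparations (~98% purity) were isolated by Ficoll-Hypaque gradient centrifugation of anticoagulant-treated venous blood and stimulated with serum-opsonized zymosan. Respiratory burst was read as superoxide-mediated reduction of cytochrome C.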

Homo sapiens [4] = organism: Homo sapiens; assay: Evaluated for the inhibition of human basophil histamine release stimulated by anti-Immunoglobulin E (IgE) at a concentration of 10 uM; inactive; type: functional; outline: as §1
[5] = Compound was evaluated for the inhibition of human basophil histamine release stimulated by anti-Immunoglobulin E (IgE) at a concentration of 33 uM; inactive; type: functional; outline: as §1
Homo sapiens [6] = organism: Homo sapiens; assay: Inhibition of anti-IgE stimulated release of Thromboxane B2 (TXB2) from human chopped lung by 50% of control value; type: functional
Outline: (§3)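 Human lung tissue (~400 mg portions) was incubated 10 min in Tyrode's buffer at 37 °C, dosed with drug or vehicle, and challenged 10 min later with anti-IgE (final 3:1000) for 30 min. Supernatant leukotrienes or thromboxane were measured by RIA kits, giving the concentration for 50% inhibition of control release.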

Homo sapiens [7] = organism: Homo sapiens; assay: Inhibition of anti-IgE stimulated release of leukotriene C4/D4 (LTC4/D4) from human chopped lung by 50% of control value; type: functional; outline: as §3
Homo sapiens [8] = organism: Homo sapiens; assay: Inhibition of anti-IgE stimulated release of histamine from human chopped lung by 50% of control value; type: functional
Outline: (§4)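 Human lung tissue was washed, and ~400 mg portions were placed in 37 °C buffer. After 10 min in Tyrode's buffer, drug or vehicle was added; 10 min later, tissue was challenged with anti-IgE (final dilution 3:1000) for 30 min. Supernatant histamine was assayed, giving the concentration for 50% inhibition versus control.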

[9] = Compound was evaluated for the inhibition of superoxide (O2 -) anion release from human neutrophils at 100 uM; inactive; type: functional; outline: as §2
[10] = Concentration inhibiting anti-IgE stimulated release of histamine from human chopped lung by 50% of control value; type: functional, tissue-based; outline: as §4
[11] = Compound was evaluated for the inhibition of serum-opsonized zymosan stimulated superoxide (O2-) release from human neutrophil; type: functional; outline: as §2
[12] = Compound was evaluated for the inhibition of serum-opsonized zymosan stimulated superoxide (O2-) release from human eosinophil; type: functional
Outline: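 Eosinophils were enriched above 95% purity by discontinuous Percoll gradient centrifugation after Ficoll-Hypaque separation of venous blood leukocytes. Cells were stimulated with serum-opsonized zymosan, and superoxide was measured as cytochrome C reduction.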

[13] = Concentration inhibiting anti-IgE stimulated release of leukotriene C4/D4 (LTC4/D4) from human chopped lung by 50% of control value; type: functional, tissue-based; outline: as §3
[14] = Compound was evaluated for the inhibition of anti-IgE stimulated histamine release from human basophil; type: functional; outline: as §1
[15] = target: T1, Eosinophil peroxidase (Homo sapiens) (UniProt P11678); assay: Compound was evaluated for the inhibition of serum-opsonized zymosan stimulated eosinophil peroxidase release from human eosinophil; Inactive; type: functional; conditions: concentration not given here
T1 sequence (whole entry): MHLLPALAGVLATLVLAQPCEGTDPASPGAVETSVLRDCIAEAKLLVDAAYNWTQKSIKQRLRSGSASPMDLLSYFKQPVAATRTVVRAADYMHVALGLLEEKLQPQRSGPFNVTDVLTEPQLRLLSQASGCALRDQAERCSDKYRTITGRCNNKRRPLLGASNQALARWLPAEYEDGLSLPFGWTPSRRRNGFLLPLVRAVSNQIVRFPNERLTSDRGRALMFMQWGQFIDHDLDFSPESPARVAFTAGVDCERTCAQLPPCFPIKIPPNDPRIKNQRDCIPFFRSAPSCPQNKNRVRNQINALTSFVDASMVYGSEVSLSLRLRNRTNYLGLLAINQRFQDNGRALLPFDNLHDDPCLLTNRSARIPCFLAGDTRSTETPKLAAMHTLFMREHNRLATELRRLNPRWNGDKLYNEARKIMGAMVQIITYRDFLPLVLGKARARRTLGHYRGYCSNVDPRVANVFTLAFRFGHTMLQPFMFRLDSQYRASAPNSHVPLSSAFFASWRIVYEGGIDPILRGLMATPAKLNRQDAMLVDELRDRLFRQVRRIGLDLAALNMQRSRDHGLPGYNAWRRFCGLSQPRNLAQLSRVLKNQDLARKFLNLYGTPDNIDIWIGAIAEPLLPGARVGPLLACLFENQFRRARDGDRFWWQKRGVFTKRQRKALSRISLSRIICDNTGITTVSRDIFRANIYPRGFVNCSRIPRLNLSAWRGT

Homo sapiens [16] = organism: Homo sapiens; assay: Compound was evaluated for the inhibition of anti-IgE stimulated TXB2 release from human basophil; type: functional
Homo sapiens [17] = organism: Homo sapiens; assay: Compound was evaluated for the inhibition of serum-opsonized zymosan stimulated TXB2 release from human neutrophil; type: functional
Outline: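 Human polymorphonuclear leukocytes (~98% neutrophils) came from anticoagulant-treated venous blood via Ficoll-Hypaque centrifugation. They were stimulated with serum-opsonized zymosan, and TxB2 release was measured by radioimmunoassay.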

`COc1ccc2sc(C(=O)Nc3nn[nH]n3)c(OC(C)(C)C)c2c1` gave an inhibition at 33 µM (Homo sapiens [1]) of 100%, an inhibition at 10 µM (Homo sapiens [2]) of 62% and an IC50 (Homo sapiens [3]) greater than 100 µM.
For `COc1ccc2c(OC(C)C)c(C(=O)Nc3nn[nH]n3)sc2c1Cl`, the inhibition at 10 µM (Homo sapiens [4]) was less than 25%, the IC50 (Homo sapiens [3]) was greater than 100 µM and the inhibition at 33 µM [5] was less than 25%.
Compound `COc1ccc2sc(C(=O)Nc3nn[nH]n3)c(OC)c2c1` has an inhibition at 33 µM (Homo sapiens [1]) of 97.3%, an inhibition at 10 µM (Homo sapiens [2]) of 59.8% and an IC50 (Homo sapiens [3]) greater than 100 µM.
Work on `COc1ccc2sc(C(=O)Nc3nn[nH]n3)c(Oc3ccccc3)c2c1` yielded an IC50 (Homo sapiens [6]) of 4.9 µM, an inhibition at 33 µM (Homo sapiens [1]) of 91.3% and an inhibition at 10 µM (Homo sapiens [2]) of 96.3%. For the same compound, the IC50 (Homo sapiens [7]) was 1.1 µM, the IC50 (Homo sapiens [3]) was 10.1 µM and the IC50 (Homo sapiens [8]) was 3.5 µM.
`COc1ccc2oc(C(=O)Nc3nn[nH]n3)c(OC(C)C)c2c1` gave an inhibition at 33 µM (Homo sapiens [1]) of 43.3%, an inhibition at 10 µM (Homo sapiens [4]) of less than 25% and an IC50 (Homo sapiens [3]) greater than 100 µM.
Work on `COc1cc2sc(C(=O)Nc3nn[nH]n3)c(Oc3ccccc3)c2cc1OC` yielded an IC50 (Homo sapiens [6]) of less than 0.75 µM, an inhibition at 33 µM (Homo sapiens [1]) of 93.6% and an inhibition at 10 µM (Homo sapiens [2]) of 96%. For the same compound, the IC50 (Homo sapiens [7]) was 9.7 µM, the IC50 (Homo sapiens [3]) was 5.7 µM and the IC50 (Homo sapiens [8]) was 4.9 µM.
Compound `COc1ccc2c(c1)c(OC(C)C)c(C(=O)Nc1nn[nH]n1)n2-c1ccccc1` has an IC50 (Homo sapiens [6]) of 12 µM, an inhibition at 33 µM (Homo sapiens [1]) of 82% and an inhibition at 10 µM (Homo sapiens [2]) of 46%. It also gave an IC50 (Homo sapiens [7]) of 12 µM, an IC50 (Homo sapiens [3]) greater than 100 µM and an IC50 (Homo sapiens [8]) of 11 µM.
`CCOc1c(C(=O)Nc2nn[nH]n2)sc2ccc(OC)cc12` showed an inhibition at 33 µM (Homo sapiens [1]) of 98%, an inhibition at 10 µM (Homo sapiens [2]) of 92.5% and an IC50 (Homo sapiens [3]) greater than 100 µM.
In the case of `Cc1ccc2sc(C(=O)Nc3nn[nH]n3)c(OC(C)C)c2c1`, the inhibition at 10 µM (Homo sapiens [4]) is reported as less than 25%, the inhibition at 33 µM [5] is reported as less than 25% and the inhibition at 100 µM [9] is reported as less than 5%.
`COc1ccc2c(OC(C)C)c(C(=O)Nc3nn[nH]n3)sc2c1` showed an IC50 (Homo sapiens [6]) of 0.3 µM, an inhibition at 33 µM (Homo sapiens [1]) of 88.6% and an inhibition at 10 µM (Homo sapiens [2]) of 92%. For the same compound, the IC50 (Homo sapiens [7]) was 0.4 µM, the IC50 (Homo sapiens [3]) was 37 µM and the IC50 (Homo sapiens [8]) was 0.9 µM.
`COc1cc2sc(C(=O)Nc3nn[nH]n3)c(OC(C)C)c2cc1OC` showed an IC50 (Homo sapiens [6]) of less than 0.75 µM, an inhibition at 33 µM (Homo sapiens [1]) of 81.7% and an inhibition at 10 µM (Homo sapiens [2]) of 80%. The IC50 (Homo sapiens [7]) was 0.3 µM, the IC50 (Homo sapiens [3]) was 17.7 µM and the IC50 (Homo sapiens [8]) was 4.5 µM.
Work on `CC(C)Oc1c(C(=O)Nc2nn[nH]n2)sc2ccc(Oc3ccccc3)cc12` yielded an inhibition at 33 µM (Homo sapiens [1]) of 55%, an inhibition at 10 µM (Homo sapiens [4]) of less than 25% and an IC50 (Homo sapiens [3]) greater than 100 µM.
`COc1ccc2sc(C(=O)Nc3nnn[nH]3)c(OC(C)C)c2c1` showed an IC50 (Homo sapiens [6]) of 0.3 µM, an inhibition at 33 µM (Homo sapiens [1]) of 97.3% and an IC50 [10] of 2.3 µM. For the same compound, the inhibition at 10 µM (Homo sapiens [2]) was 94.7%, the IC50 [11] was 14.5 µM and the IC50 [12] was 5.5 µM. The IC50 [13] was 0.3 µM, the IC50 (Homo sapiens [3]) was 14.5 µM and the IC50 [14] was 1.1 µM. The inhibition [15] was less than 20%, the IC50 (Homo sapiens [16]) was 0.2 µM and the IC50 (Homo sapiens [17]) was 4.5 µM.
For `CCCc1c2oc(C(=O)O)cc(=O)c2cc2c(=O)cc(C(=O)O)n(CC)c12` [NEDOCROMIL], the inhibition at 10 µM (Homo sapiens [4]) was less than 25% and the inhibition at 33 µM [5] was less than 25%.
In the case of `COc1ccc2sc(C(=O)Nc3nn[nH]n3)c(OCc3ccccc3)c2c1`, the inhibition at 33 µM (Homo sapiens [1]) is reported as 84.5%, the inhibition at 10 µM (Homo sapiens [2]) is reported as 80.8% and the IC50 (Homo sapiens [3]) is reported as 23.4 µM.
In the case of `CC(C)Oc1c(C(=O)Nc2nn[nH]n2)sc2ccc(O)cc12`, the inhibition at 33 µM (Homo sapiens [1]) is reported as 86%, the inhibition at 10 µM (Homo sapiens [4]) is reported as less than 25% and the IC50 (Homo sapiens [3]) is reported as 47.8 µM.
Work on `CC(C)Oc1c(C(=O)Nc2nn[nH]n2)sc2ccc([N+](=O)[O-])cc12` yielded an inhibition at 33 µM (Homo sapiens [1]) of 53%, an inhibition at 10 µM (Homo sapiens [4]) of less than 25% and an inhibition at 100 µM [9] of less than 5%.
In the case of `COc1ccc2c(OC(C)C)c(C(=O)Nc3nn[nH]n3)oc2c1`, the inhibition at 33 µM (Homo sapiens [1]) is reported as 99.5%, the inhibition at 10 µM (Homo sapiens [2]) is reported as 77% and the IC50 (Homo sapiens [3]) is reported as 42.5 µM.
In the case of `CC(C)Oc1c(C(=O)Nc2nn[nH]n2)sc2ccc(Cl)cc12`, the inhibition at 33 µM (Homo sapiens [1]) is reported as 92%, the inhibition at 10 µM (Homo sapiens [2]) is reported as 73% and the IC50 (Homo sapiens [3]) is reported as greater than 100 µM.
For `COc1cc2sc(C(=O)Nc3nn[nH]n3)c(OCc3ccccc3)c2cc1OC`, the IC50 (Homo sapiens [6]) was less than 0.74 µM, the inhibition at 33 µM (Homo sapiens [1]) was 90.7% and the inhibition at 10 µM (Homo sapiens [2]) was 90.3%. The IC50 (Homo sapiens [7]) was 1.3 µM, the IC50 (Homo sapiens [3]) was 40 µM and the IC50 (Homo sapiens [8]) was 2.5 µM.
Compound `COc1ccc2ccc(C(=O)Nc3nn[nH]n3)c(OC(C)C)c2c1` has an inhibition at 33 µM (Homo sapiens [1]) of 90.5%, an inhibition at 10 µM (Homo sapiens [2]) of 51% and an IC50 (Homo sapiens [3]) greater than 100 µM.
`COc1cccc2c(OC(C)C)c(C(=O)Nc3nn[nH]n3)sc12` gave an inhibition at 33 µM (Homo sapiens [1]) of less than 25%, an inhibition at 10 µM (Homo sapiens [4]) of less than 25% and an IC50 (Homo sapiens [3]) greater than 100 µM.
`COc1ccc2c(OC(C)C)c(C(=O)Nc3nn[nH]n3)ccc2c1` gave an inhibition at 33 µM (Homo sapiens [1]) of 72.7% and an inhibition at 10 µM (Homo sapiens [2]) of 31.3%.
`CC(C)Oc1c(C(=O)Nc2nn[nH]n2)sc2ccc(OCc3ccccc3)cc12` showed an inhibition at 33 µM (Homo sapiens [1]) of 41.6%, an inhibition at 10 µM (Homo sapiens [4]) of less than 25% and an IC50 (Homo sapiens [3]) greater than 100 µM.
For `CC(C)Oc1c(C(=O)Nc2nn[nH]n2)sc2ccccc12`, the inhibition at 33 µM (Homo sapiens [1]) was 65.8%, the inhibition at 10 µM (Homo sapiens [2]) was 27.5% and the IC50 (Homo sapiens [3]) was greater than 100 µM.
